Assays:
[1] = Antioxidant activity assessed as ABTS free radical scavenging activity measured as trolox equivalent after 1 hr by spectrophotometry; type: physicochemical
Outline: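 ABTS radical cation generated by passing 5 mM ABTS stock through MnO2 and filtering; 245 µL radical solution added to 5 µL sample or trolox, stirred 30 s, kept dark 1 h, A734 read against MeOH blanks. Trolox calibration; expressed as µmol trolox/µmol compound; triplicate analyses, mean ± SEM of three experiments.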

[2] = Antioxidant activity assessed as DPPH free radical scavenging activity measured as trolox equivalent after 30 mins by spectrophotometry; type: physicochemical; parameters: unit not given beside the values; conditions: 0.5 h
Outline: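 Sample or trolox (5 µL) mixed with 250 µL methanolic DPPH (0.025 g/L), shaken, held in darkness 30 min, absorbance at 515 nm. Calibrated with trolox solutions; reported as µmol trolox/µmol compound; triplicate, mean ± SEM of three experiments.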

[3] = Antioxidant activity assessed as total polyphenolics measured as gallic acid equivalent after 30 mins by Folin-Ciocalteu assay; type: physicochemical; conditions: 0.5 h
[4] = biological target: Amyloid-beta precursor protein (Homo sapiens) (UniProt P05067); assay: Inhibition of aggregation of amyloid beta (1 to 42) (unknown origin) expressed in Escherichia coli BL21 (DE3) at 10 uM after 24 hrs by thioflavin S fluorescence assay
Amyloid-beta precursor protein (Homo sapiens), sequence (P05067 whole entry): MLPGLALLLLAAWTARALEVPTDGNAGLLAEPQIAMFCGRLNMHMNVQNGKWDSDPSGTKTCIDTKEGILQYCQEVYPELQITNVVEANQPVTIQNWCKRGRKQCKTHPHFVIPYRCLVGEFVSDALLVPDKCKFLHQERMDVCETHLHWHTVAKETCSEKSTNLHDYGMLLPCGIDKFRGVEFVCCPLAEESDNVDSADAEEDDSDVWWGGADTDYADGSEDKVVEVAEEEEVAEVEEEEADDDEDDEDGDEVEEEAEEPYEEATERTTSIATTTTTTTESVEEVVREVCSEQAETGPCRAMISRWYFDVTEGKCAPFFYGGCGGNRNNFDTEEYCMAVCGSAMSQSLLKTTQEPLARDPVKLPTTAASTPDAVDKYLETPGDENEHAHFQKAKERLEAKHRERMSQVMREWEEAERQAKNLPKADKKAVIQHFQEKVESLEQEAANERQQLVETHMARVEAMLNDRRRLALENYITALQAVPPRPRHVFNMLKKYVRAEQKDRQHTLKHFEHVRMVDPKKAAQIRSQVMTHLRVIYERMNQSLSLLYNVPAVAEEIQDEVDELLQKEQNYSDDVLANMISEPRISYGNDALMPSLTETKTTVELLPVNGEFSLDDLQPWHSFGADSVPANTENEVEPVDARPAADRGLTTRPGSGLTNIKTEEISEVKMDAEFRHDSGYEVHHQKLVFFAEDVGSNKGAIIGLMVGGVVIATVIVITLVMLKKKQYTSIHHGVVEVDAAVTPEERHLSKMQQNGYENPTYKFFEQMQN
Outline: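 E. coli BL21(DE3) carrying Aβ42 plasmid grown overnight at 37 °C in LB with kanamycin 50 µg/mL; diluted into LB with kanamycin, 1 mM IPTG, compound in DMSO and Th-S, grown 24 h at 37 °C, 1400 rpm; DMSO-only negative control. Th-S emission 455 nm (ex 375 nm) normalised to OD600, induced untreated cells set as 100%; mean ± SEM of four experiments.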

[5] = biological target: Microtubule-associated protein tau (Homo sapiens) (UniProt P10636); assay: Inhibition of aggregation of TAU (unknown origin) expressed in Escherichia coli BL21 (DE3) at 10 uM after 24 hrs by thioflavin S fluorescence assay
Microtubule-associated protein tau (Homo sapiens), sequence (P10636 whole entry): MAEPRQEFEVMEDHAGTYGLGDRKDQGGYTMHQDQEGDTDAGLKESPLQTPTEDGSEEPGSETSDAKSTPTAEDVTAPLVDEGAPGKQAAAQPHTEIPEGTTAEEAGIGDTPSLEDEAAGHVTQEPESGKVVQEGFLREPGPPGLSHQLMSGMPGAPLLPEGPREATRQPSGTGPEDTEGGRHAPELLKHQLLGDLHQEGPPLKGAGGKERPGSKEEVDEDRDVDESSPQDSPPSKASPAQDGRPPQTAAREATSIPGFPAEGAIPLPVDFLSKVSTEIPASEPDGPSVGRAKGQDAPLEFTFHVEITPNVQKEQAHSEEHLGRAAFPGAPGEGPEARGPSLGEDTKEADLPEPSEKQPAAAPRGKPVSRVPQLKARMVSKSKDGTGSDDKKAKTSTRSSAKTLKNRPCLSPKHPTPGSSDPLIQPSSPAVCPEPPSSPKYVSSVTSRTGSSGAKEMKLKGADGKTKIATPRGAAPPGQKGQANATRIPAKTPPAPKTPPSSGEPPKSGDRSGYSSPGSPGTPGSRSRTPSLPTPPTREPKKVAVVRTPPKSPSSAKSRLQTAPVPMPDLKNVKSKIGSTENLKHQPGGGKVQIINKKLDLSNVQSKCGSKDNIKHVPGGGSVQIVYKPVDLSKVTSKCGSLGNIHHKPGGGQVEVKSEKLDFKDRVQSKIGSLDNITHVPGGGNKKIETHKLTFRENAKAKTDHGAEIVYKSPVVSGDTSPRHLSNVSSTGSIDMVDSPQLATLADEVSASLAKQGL
Outline: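 E. coli BL21(DE3) with pTARA (T7 RNA polymerase under pBAD) transformed with pRKT42 encoding four-repeat tau; overnight culture at 37 °C in M9 with 0.5% glucose, ampicillin 50 µg/mL, chloramphenicol 12.5 µg/mL. Th-S fluorescence at 455 nm (ex 375 nm) normalised to OD600, with induced untreated cells as 100%; mean ± SEM of four experiments.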

Acetylcholinesterase [6] = biological target: T1, Acetylcholinesterase (Homo sapiens, UniProt P22303); assay: Inhibition of human recombinant AChE using acetylthiocholine iodide as substrate at 10 uM preincubated for 20 mins before substrate addition by Ellman method
T1 sequence (P22303 whole entry): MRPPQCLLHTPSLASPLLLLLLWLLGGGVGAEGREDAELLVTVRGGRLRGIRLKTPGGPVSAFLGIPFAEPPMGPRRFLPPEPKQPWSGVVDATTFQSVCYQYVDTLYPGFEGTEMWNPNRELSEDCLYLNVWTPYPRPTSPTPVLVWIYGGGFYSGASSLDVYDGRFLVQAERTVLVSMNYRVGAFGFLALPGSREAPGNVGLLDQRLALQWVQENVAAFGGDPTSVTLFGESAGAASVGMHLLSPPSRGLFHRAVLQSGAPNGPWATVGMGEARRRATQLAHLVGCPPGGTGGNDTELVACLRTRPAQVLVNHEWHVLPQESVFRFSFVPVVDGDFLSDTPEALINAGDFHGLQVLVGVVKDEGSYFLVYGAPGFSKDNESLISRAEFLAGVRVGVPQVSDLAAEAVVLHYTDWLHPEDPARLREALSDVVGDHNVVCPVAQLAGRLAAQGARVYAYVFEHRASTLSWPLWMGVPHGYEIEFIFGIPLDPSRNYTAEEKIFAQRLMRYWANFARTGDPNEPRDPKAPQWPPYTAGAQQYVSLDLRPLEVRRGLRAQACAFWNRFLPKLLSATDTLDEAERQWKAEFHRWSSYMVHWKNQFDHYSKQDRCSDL

Cholinesterase [7] = biological target: T2, Cholinesterase (Homo sapiens, UniProt P06276); assay: Inhibition of human serum BChE using butyrylthiocholine iodide at 10 uM preincubated for 20 mins before substrate addition by Ellman method
T2 sequence (P06276 whole entry): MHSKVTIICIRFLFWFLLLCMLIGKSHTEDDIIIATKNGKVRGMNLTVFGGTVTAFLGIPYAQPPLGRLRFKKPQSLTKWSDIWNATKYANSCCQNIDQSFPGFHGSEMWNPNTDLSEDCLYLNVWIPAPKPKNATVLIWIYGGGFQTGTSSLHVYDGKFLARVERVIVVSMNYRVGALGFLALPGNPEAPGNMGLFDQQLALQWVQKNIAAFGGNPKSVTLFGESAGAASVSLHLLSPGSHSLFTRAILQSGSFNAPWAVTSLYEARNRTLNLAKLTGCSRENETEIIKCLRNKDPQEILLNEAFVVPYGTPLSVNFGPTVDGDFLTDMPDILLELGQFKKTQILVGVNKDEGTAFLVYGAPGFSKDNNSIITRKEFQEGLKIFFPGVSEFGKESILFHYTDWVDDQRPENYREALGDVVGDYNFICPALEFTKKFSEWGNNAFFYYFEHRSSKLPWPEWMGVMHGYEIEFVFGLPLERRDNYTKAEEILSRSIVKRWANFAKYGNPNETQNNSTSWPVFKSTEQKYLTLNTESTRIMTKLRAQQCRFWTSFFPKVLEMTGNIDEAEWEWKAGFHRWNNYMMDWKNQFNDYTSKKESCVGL

in vitro = conditions: PAMPA
Acetylcholinesterase [8] = biological target: T1, Acetylcholinesterase; assay: Inhibition of human recombinant AChE using acetylthiocholine iodide as substrate preincubated for 20 mins before substrate addition by Ellman method
Cholinesterase [9] = biological target: T2, Cholinesterase; assay: Inhibition of human serum BChE using butyrylthiocholine iodide preincubated for 20 mins before substrate addition by Ellman method
Outline: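 Ellman spectrophotometric assay in 0.1 M phosphate buffer. Enzymes were human recombinant AChE and human serum BChE. Inhibitor (at least 10 increasing concentrations, in duplicate) was preincubated 20 min at 37 °C. Acetylthiocholine iodide (450 µM, AChE) or butyrylthiocholine iodide (300 µM, BChE) was then added and reacted 5 min at 37 °C, with absorbance read at 414 nm. The no-inhibitor control set 100% activity. IC50 came from non-linear regression, at least 4 experiments.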

O=C(O)c1cc(O)c(O)c(O)c1 [GALLIC ACID]
Activity [1]: 18.6
Activity [2]: 10.3
Activity [3]: 1033 mgequiv/g

CCCCC/C=C/C(=O)CCc1ccc(O)c(OC)c1 [SHOGAOL]
Activity [1]: 26.2
Activity [2]: 12.2
Activity [3]: 384 mgequiv/g
inhibition [4]: 10.5%
inhibition [5]: 9.2%
inhibition (Acetylcholinesterase [6]): 28%
inhibition (Cholinesterase [7]): 6%
Papp (in vitro): 147 nm/s

CC1=CC2Cc3nc4cc(Cl)ccc4c(N)c3C(C1)C2 (stereo not given) [HUPRINE Y]
Activity [1]: 2.6
Activity [2]: 1
Activity [3]: 10.2 mgequiv/g
inhibition [4]: 8.9%
inhibition [5]: 7.6%

COc1cc(CCC(=O)/C=C/c2ccc(CNc3c4c(nc5cc(Cl)ccc35)CC3CC(C)=CC4C3)cc2)ccc1O (stereo not given)
IC50 (Acetylcholinesterase [8]): 0.0183 µM
IC50 (Cholinesterase [9]): 0.742 µM
Activity [1]: 10.5
Activity [2]: 8.8
Activity [3]: 50 mgequiv/g
inhibition [4]: 70.6%
inhibition [5]: 51%
Papp (in vitro): 65 nm/s

COc1cc(CCC(=O)/C=C/c2ccc(CNc3c4c(nc5cc(Cl)ccc35)CC3CC(C)=CC4C3)cc2)cc(CN(C)C)c1O (stereo not given)
IC50 (Acetylcholinesterase [8]): 0.0211 µM
IC50 (Cholinesterase [9]): 0.181 µM
Activity [1]: 11.8
Activity [2]: 2.8
Activity [3]: 68.8 mgequiv/g
inhibition [4]: 53.9%
inhibition [5]: 40.1%
Papp (in vitro): 84 nm/s

COc1cc(CCC(=O)/C=C/CCCNc2c3c(nc4cc(Cl)ccc24)CC2CC(C)=CC3C2)ccc1O (stereo not given)
IC50 (Acetylcholinesterase [8]): 0.0067 µM
IC50 (Cholinesterase [9]): 0.982 µM
Activity [1]: 7.6
Activity [2]: 6.6
Activity [3]: 29.8 mgequiv/g
inhibition [4]: 39.3%
inhibition [5]: 35.2%
Papp (in vitro): 117 nm/s

Reference: ChEMBL document CHEMBL3352812, “Shogaol-huprine hybrids: dual antioxidant and anticholinesterase agents with β-amyloid and tau anti-aggregating properties” (Bioorg Med Chem, 2014)
